# In ChEMBL document CHEMBL1122504, “Heterocyclic Quinones. 4. A new highly cytotoxic drug: 6,7-bis(1-aziridinyl)-5,8-quinazolinedione” (1983):
# Several values for one entry are separate records, joined by “and”; a condition that tells them apart may be missing. Identical values can stand only once.
# Tested on: L1210
# Assay: Concentration that decreases the growth rate of the L1210 cells by 50% after 48 hr of culture
# Type: functional
# Conditions: Mus musculus, L1210, 48 h; read-out: ID50 (the source's name)
# Summary of the method: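 L1210 leukemia cells cultured with increasing drug concentrations for 48 h at 37 °C under 5% CO2. Percentage inhibition of control growth was fitted by least-squares linear regression against log dose, and the concentration lowering control growth by 50% was estimated from the regression equation.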
row,IC50,SMILES
1,0.359 µg/mL and 1.48 µM,O=C1C(N2CCCCC2)=CC(=O)c2ncncc21
2,0.215 µg/mL and 1.05 µM,COC1=C(N)C(=O)c2ncncc2C1=O
3,0.889 µg/mL and 3.31 µM,COC1=C(Br)C(=O)c2ncncc2C1=O
4,0.593 µg/mL and 3.12 µM,COC1=CC(=O)c2ncncc2C1=O
